Assay results reported in ChEMBL document CHEMBL1123849, “Synthesis and binding affinities of analogues of cholecystokinin-(30-33) as probes for central nervous system cholecystokinin receptors” (J Med Chem, 1987).
Square brackets hold non-standard residues; d marks the D form. Peptide text beside a SMILES is read from it. * marks the point of attachment. sY = N[C@@H](Cc1ccc(OS(=O)(=O)O)cc1)C(=O)O; Boc = CC(C)(C)OC(=O)*

target: T1, Cholecystokinin receptor (Mus musculus, UniProt O08786+P56481); test: Displacement of [3H]pentagastrin from Cholecystokinin receptor of mouse cerebral cortex; format: tissue-based
T1 sequence (O08786 whole entry): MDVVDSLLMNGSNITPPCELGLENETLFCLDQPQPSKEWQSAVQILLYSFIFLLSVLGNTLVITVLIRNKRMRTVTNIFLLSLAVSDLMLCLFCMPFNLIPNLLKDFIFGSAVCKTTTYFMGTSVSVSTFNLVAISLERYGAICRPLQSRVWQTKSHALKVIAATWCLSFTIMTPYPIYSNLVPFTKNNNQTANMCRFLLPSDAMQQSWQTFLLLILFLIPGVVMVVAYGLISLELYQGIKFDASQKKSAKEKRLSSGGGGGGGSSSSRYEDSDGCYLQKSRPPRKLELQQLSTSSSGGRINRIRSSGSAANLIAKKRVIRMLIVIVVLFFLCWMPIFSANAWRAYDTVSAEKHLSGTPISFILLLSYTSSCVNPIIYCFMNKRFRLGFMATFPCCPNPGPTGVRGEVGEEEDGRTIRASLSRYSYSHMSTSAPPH
T1 sequence (P56481 whole entry): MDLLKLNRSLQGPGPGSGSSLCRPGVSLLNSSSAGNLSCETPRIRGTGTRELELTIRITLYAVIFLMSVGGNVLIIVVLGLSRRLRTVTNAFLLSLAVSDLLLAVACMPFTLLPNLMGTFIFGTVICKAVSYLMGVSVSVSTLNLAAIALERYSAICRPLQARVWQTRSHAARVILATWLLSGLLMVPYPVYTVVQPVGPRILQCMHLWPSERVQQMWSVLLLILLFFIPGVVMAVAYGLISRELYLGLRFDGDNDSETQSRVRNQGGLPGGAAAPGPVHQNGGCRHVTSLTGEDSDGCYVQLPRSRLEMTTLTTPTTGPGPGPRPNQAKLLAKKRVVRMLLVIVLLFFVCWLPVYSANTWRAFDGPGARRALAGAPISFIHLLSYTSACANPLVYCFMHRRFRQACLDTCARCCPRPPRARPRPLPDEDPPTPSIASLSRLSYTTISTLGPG
Procedure, shortened: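 Radioligand was [3H]-Boc-β-alanyl-CCK-30-33 (pentagastrin), displaced from central CCK receptors in homogenized mouse cerebral cortex.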

SMILES | Ki [nM]
CC(C)(C)OC(=O)N[C@@H](Cc1c[nH]c2ccccc12)C(=O)NCC(=O)N[C@@H](Cc1ccccc1)C(N)=O (Boc-Trp-Gly-Phe-NH2) | 11000
CSCC[C@H](NC(=O)[C@H](Cc1ccc(OS(=O)(=O)O)cc1)NC(=O)[C@@H](N)CC(=O)O)C(=O)NCC(=O)N[C@@H](Cc1c[nH]c2ccccc12)C(=O)N[C@@H](CCSC)C(=O)N[C@@H](CC(=O)O)C(=O)N[C@@H](Cc1ccccc1)C(N)=O (stereo in doubt; 1) [SINCALIDE] | 3
CC(C)(C)OC(=O)N[C@@H](Cc1c[nH]c2ccccc12)C(=O)NCCC(=O)NC(Cc1ccccc1)C(N)=O (stereo partly specified) | 45000
CSCC[C@H](NC(=O)[C@H](Cc1c[nH]c2ccccc12)NC(=O)OC(C)(C)C)C(=O)NCC(=O)N[C@@H](Cc1ccccc1)C(N)=O (Boc-WMGF-NH2) | 24000
CSCC[C@H](NC(=O)[C@H](Cc1ccc(OS(=O)(=O)O)cc1)NC(=O)[C@@H](N)CC(=O)O)C(=O)NCC(=O)N[C@@H](Cc1c[nH]c2ccccc12)C(=O)N[C@@H](CCSC)C(=O)N[C@@H](CC(=O)O)C(=O)N[C@@H](Cc1ccccc1)C(N)=O (stereo in doubt; 2) [SINCALIDE] | 180
CSCC[C@H](NC(=O)[C@@H](N)Cc1c[nH]c2ccccc12)C(=O)N[C@@H](CC(=O)O)C(=O)N[C@@H](Cc1ccccc1)C(N)=O [TETRAGASTRIN] | 3
CSCC[C@H](N)C(=O)N[C@@H](CC(=O)O)C(=O)N[C@@H](Cc1ccccc1)C(N)=O (H-Met-Asp-Phe-NH2) | 100000

Continued, values first:

Ki [nM] | SMILES
1600 | CC(C)(C)OC(=O)N[C@@H](Cc1c[nH]c2ccccc12)C(=O)NCC(=O)N[C@@H](CC(=O)O)C(=O)N[C@@H](Cc1ccccc1)C(N)=O (Boc-WGDF-NH2)
1.8 | CSCC[C@H](NC(=O)[C@H](Cc1c[nH]c2ccccc12)NC(=O)OC(C)(C)C)C(=O)N[C@@H](CC(=O)O)C(=O)N[C@@H](Cc1ccccc1)C(N)=O
0.6 | CSCC[C@H](NC(=O)[C@H](Cc1c[nH]c2ccccc12)NC(=O)CCNC(=O)OC(C)(C)C)C(=O)N[C@@H](CC(=O)O)C(=O)N[C@@H](Cc1ccccc1)C(N)=O [PENTAGASTRIN]
2 | CSCC[C@H](NC(=O)[C@H](Cc1c[nH]c2ccccc12)NC(=O)CNC(=O)[C@H](CCSC)NC(=O)[C@@H](N)Cc1ccc(OS(=O)(=O)O)cc1)C(=O)N[C@@H](CC(=O)O)C(=O)N[C@@H](Cc1ccccc1)C(N)=O (H-[sY]MGWMDF-NH2)
